Assay results collected from several papers.
Compare with care: the assays were run in different laboratories.

| SMILES | tested on | assay | test system | setting | endpoint | value |
| --- | --- | --- | --- | --- | --- | --- |
| CC1=C2C[C@H]3[C@@H](CC[C@@H]4C[C@H](NS(C)(=O)=O)CC[C@@]43C)[C@@H]2CC[C@@]2(C1)O[C@@H]1C[C@H](C)CN[C@H]1[C@H]2C | MB002 | cell growth or viability | – | 7 days | IC50 | > 10 µM |
| COC(=O)c1cc(-c2cccc(NC(=O)Nc3cccc(C#N)c3)c2)on1 | Mycobacteroides chelonae | microbial growth, broth dilution | ATCC35752 | 48 h | MIC | > 64 µg/mL |
| O=c1c2ccccc2nc(/C=C/c2ccc(C(F)(F)F)cc2)n1-c1cccc(O)c1 | Enterococcus faecium | microbial growth, broth dilution | NCTC7171 | – | MIC | 32 µg/mL |
| N.N.[Cl][Pt][Cl] | CCD 19Lu | cell growth or viability | – | 48 h | IC50 | 84.4 µM |
| CCCCCCNC(=S)Nc1cccc(-c2cc(C(=O)OC)no2)c1 | Mycobacteroides chelonae | microbial growth, broth dilution | ATCC35752 | 48 h | MIC | > 64 µg/mL |
| COc1cc(OC)c(C=C2C(O)=Nc3ccccc32)c(OC)c1 | MB002 | cell growth or viability | – | 7 days | IC50 | 0.0585 µM |
| COC(=O)c1cc(-c2cccc(NC(=S)Nc3ccc(OC)cc3)c2)on1 | Mycobacteroides chelonae | microbial growth, broth dilution | ATCC35752 | 48 h | MIC | > 64 µg/mL |
| CO[C@H]1/C=C/O[C@@]2(C)Oc3c(C)c(O)c4c(O)c(c(/C=N/N5CCN(C)CC5)c(O)c4c3C2=O)NC(=O)/C(C)=C\C=C\[C@H](C)[C@H](O)[C@@H](C)[C@@H](O)[C@@H](C)[C@H](OC(C)=O)[C@@H]1C | Mycobacteroides chelonae | microbial growth | – | 72 h | MIC | < 0.78 µM |
| COc1ccc(/C=C/c2nc3ccccc3c(=O)n2-c2cccc(O)c2)cc1 | Enterococcus faecium | microbial growth, broth dilution | NCTC7171 | – | MIC | 64 µg/mL |
| O=C(Nc1cccc(-c2cc(C(=O)O)no2)c1)Nc1ccc(Cl)c(Cl)c1 | Mycobacteroides chelonae | microbial growth, broth dilution | ATCC35752 | 48 h | MIC | > 64 µg/mL |
| CC(C)c1ccc(/C=C/c2nc3ccccc3c(=O)n2-c2cccc(O)c2)cc1 | Enterococcus faecium | microbial growth, broth dilution | NCTC7171 | – | MIC | > 128 µg/mL |
| CC[C@H](C)[C@@H]([C@@H](CC(=O)N1CCC[C@H]1[C@H](OC)[C@@H](C)C(=O)N[C@@H](Cc1ccccc1)C(=O)O)OC)N(C)C(=O)[C@@H](NC(=O)[C@H](C(C)C)N(C)C(=O)CCc1cn(CCOCCOCCOCCOCC(=O)NCc2ccc(CN3C(=O)[C@H]4CC(=O)N[C@H](C(=O)O)CC(=O)NCC(=O)N[C@@H](CCCNC(=N)N)C(=O)NC[C@H]3C(=O)N4)cc2)nn1)C(C)C | M21 | cell growth or viability, MTT | – | 72 h | IC50 | > 1 µM |
